Consider seven compounds from ChEMBL document CHEMBL1123039, “N-substituted imidazolines and ethylenediamines and their action on alpha- and beta-adrenergic receptors” (1985).

The subject of test [1] is Rattus norvegicus. The test is described as follows: The dose required to increase diastolic blood pressure by 50 mmHg in pithed rats after intravenous administration. It counts as functional. To be noted: Artery. The procedure, abridged:
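Pithed rat preparation with the right femoral vein cannulated for iv dosing (1 mL/kg). At least 30 min equilibration preceded drugs. Pressor effect was read as the increase in diastolic blood pressure (mmHg), and heart rate was recorded by a pulse-triggered cardiotachometer. Values are mean ± SEM.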

The test system of test [2] is Rattus norvegicus. As to the kind of experiment: Tested for alpha-2 adrenoceptor-Mediated Pressor Response in Pithed Rats; Dose ratio by subsequent administration of antagonist (yohimbine) intravenously at a dose of 1 mg/kg. It counts as functional. To be noted: route intravenous. The gist of the method:
(§1)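 Pithed rats; drugs given iv through the cannulated right femoral vein at 1 mL/kg after at least 30 min equilibration. Pressor responses to the agonist were recorded as rises in diastolic blood pressure (mmHg), with and without pretreatment with prazosin (0.1 mg/kg, iv; α1-selective) or yohimbine (1 mg/kg, iv; α2-selective). Shift of the agonist dose-response was expressed as a dose ratio (mean ± SEM).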

The test system of test [3] is Rattus norvegicus. The test is described as follows: Tested for alpha1 adrenoceptor-Mediated Pressor Response in Pithed Rats; Dose ratio subsequent administration of antagonist (Prazosin) intravenously at a dose of 0.1 mg/kg. To be noted: route intravenous. It counts as functional. The procedure, abridged: as §1
Test [4] concerns Adrenergic receptor alpha (Rattus norvegicus). As to the kind of experiment: The selectivity was evaluated against alpha 1 and alpha 2 adrenoceptors.
The test system of test [5] is Rattus norvegicus. The test is described as follows: Tested for alpha-1 adrenoceptor-Mediated Pressor response in Pithed Rats; Dose ratio subsequent administration of antagonist (Prazosin) intravenously at a dose of 0.1 mg/kg. Format: functional. To be noted: route intravenous. The procedure, abridged:
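Pithed rats; drugs given iv via the right femoral vein at 1 mL/kg after at least 30 min equilibration. The pressor response is the rise in diastolic blood pressure (mmHg). Agonist pressor responses were measured after α1-selective blockade with prazosin (0.1 mg/kg, iv), and the dose ratio for the pressor response was derived. Values are mean ± SEM.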

SMILES strings stand for the structures.

Compound `Br.Br.CCN1CCc2nc(N)oc2CC1` showed an ED50 with Rattus norvegicus [1] of 0.026 mg/kg.
As for `Cl.Cl.NCCNCCc1ccc(O)c(O)c1`, it took a dose of 0.028 mg/kg to reach the 50% effect level with Rattus norvegicus [1] (ED50). Also, the Dose ratio is 5.7 in the test with Rattus norvegicus [2] and 1.7 in the test with Rattus norvegicus [3]. This compound registered a Selectivity in test [4] of 0.3.
The like results for `Cl.Oc1ccc(CCN2C=NCC2)cc1O` were, in that order, 0.024 mg/kg, 2.1, 1.3 and 0.7.
As for `Oc1ccc(CC2=NCCN2)cc1O`, the Dose ratio in the test on Rattus norvegicus [5] is given as 0.8; in the test with Rattus norvegicus [2], 0.4. In addition, it took a dose of 0.00035 mg/kg to reach the 50% effect level in the test with Rattus norvegicus [1] (ED50). This compound also registered a Selectivity in test [4] of 2.
In the case of `c1ccc(C2CC2)c(OCC2=NCCN2)c1` [CIRAZOLINE], the ED50 in the test on Rattus norvegicus [1] amounted to 0.0006 mg/kg.
For `Cl.Cl.NCCNCc1ccc(O)c(O)c1`, the ED50 in the test on Rattus norvegicus [1] was determined as 0.305 mg/kg. For the same compound, the Dose ratio amounted to 4.4 in the test on Rattus norvegicus [2] and 5.5 in the test with Rattus norvegicus [3]. Besides, in test [4], the Selectivity amounted to 1.3.
The matching figures for `Cl.Oc1ccc(CN2C=NCC2)cc1O`: 0.035 mg/kg, 2.4, 5.3 and 2.2.
